Reference: ChEMBL document CHEMBL3526048, “In vitro metabolism of rivoglitazone, a novel peroxisome proliferator-activated receptor γ agonist, in rat, monkey, and human liver microsomes and freshly isolated hepatocytes” (Drug Metab Dispos, 2011)

What was measured:
Assay type in all cases: ADME
[1] = target: T1, UDP-glucuronosyltransferase 2B15 (Homo sapiens, UniProt P54855); assay: Activity of human UGT2B15 expressed in microsomes isolated from baculovirus infected insect cell assessed as enzyme-mediated (2S,3S,4S,5R,6R)-6-((1-carboxy-2-(4-((6-methoxy-1-methyl-1H-benzo[d]imidazol-2-yl)methoxy)phenyl)ethylthio)carbonylamino)-3,4,5-trihydroxytetrahydro-2H-pyran-2-carboxylic acid formation at 20 uM after 4 hrs by radio-HPLC/LC-MS/MS analysis in presence of UDPGA
T1 sequence (P54855 whole entry): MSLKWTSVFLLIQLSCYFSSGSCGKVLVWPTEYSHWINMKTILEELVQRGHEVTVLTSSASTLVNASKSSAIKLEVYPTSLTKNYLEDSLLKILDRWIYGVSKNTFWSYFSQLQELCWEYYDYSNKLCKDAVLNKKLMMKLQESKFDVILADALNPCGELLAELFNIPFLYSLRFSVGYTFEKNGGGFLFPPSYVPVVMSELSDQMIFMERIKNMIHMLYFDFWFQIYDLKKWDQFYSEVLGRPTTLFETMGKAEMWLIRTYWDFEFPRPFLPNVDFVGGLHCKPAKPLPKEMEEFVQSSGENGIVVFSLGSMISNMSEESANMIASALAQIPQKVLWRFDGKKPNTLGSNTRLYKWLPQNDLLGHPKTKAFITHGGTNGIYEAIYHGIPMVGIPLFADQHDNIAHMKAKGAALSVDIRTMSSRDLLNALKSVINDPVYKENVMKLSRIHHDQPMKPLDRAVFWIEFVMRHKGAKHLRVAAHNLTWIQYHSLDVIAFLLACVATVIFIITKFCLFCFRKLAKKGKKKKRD

[2] = target: T2, Cytochrome P450 3A5 (Homo sapiens, UniProt P20815); assay: Activity of human CYP3A5 expressed in microsomes isolated from baculovirus infected insect cell assessed as enzyme-mediated 5-(4-((6-hydroxy-1-methyl-1H-benzo[d]imidazol-2-yl)methoxy)benzyl)thiazolidine-2,4-dione formation at 20 uM after 2 hrs by radio-HPLC/LC-MS/MS analysis in presence of NADPH-generating system and NADPH-generating system/SAM
In short: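 cDNA-expressed human CYP3A5 in baculovirus-insect-cell microsomes (1 mg/ml protein) was incubated with [¹⁴C]rivoglitazone (20 μM) in 50 mM potassium phosphate (pH 7.4) or 100 mM Tris-HCl (pH 7.5). NADPH-generating system: 2 mM NADP⁺, 20 mM glucose 6-phosphate, 2 units/ml G6PDH, 10 mM MgCl₂. Incubation ran 2 h at 37°C with shaking; insect-cell control supersomes served as control. Acetonitrile stop, supernatant concentrated, then radio-HPLC, LC-MS and LC-MS/MS.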

[3] = target: T3, Cytochrome P450 2C19 (Homo sapiens, UniProt P33261); assay: Activity of human CYP2C19 expressed in microsomes isolated from baculovirus infected insect cell assessed as enzyme-mediated 2-mercapto-3-(4-((6-methoxy-1-methyl-1H-benzo[d]imidazol-2-yl)methoxy)phenyl)propanoic acid formation at 20 uM after 2 hrs by radio-HPLC/LC-MS/MS analysis in presence of NADPH-generating system
In short: (§1)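 Baculovirus/insect-cell microsomes expressing single human CYPs, 1 mg/ml protein, with 50 mM potassium phosphate (pH 7.4) or 100 mM Tris-HCl (pH 7.5). NADPH-generating system: 2 mM NADP⁺, 20 mM glucose 6-phosphate, 2 units/ml G6PDH, 10 mM MgCl₂. [¹⁴C]rivoglitazone at 20 μM, 2 h at 37°C with shaking. Control used insect-cell control supersomes. Stopped with acetonitrile; supernatant concentrated under nitrogen; metabolites analysed by radio-HPLC, LC-MS and LC-MS/MS.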

[4] = target: T3, Cytochrome P450 2C19; assay: Activity of human CYP2C19 expressed in microsomes isolated from baculovirus infected insect cell assessed as enzyme-mediated 5-(4-((6-methoxy-1H-benzo[d]imidazol-2-yl)methoxy)benzyl)thiazolidine-2,4-dione formation at 20 uM after 2 hrs by radio-HPLC/LC-MS/MS analysis in presence of NADPH-generating system and NADPH-generating system/SAM; in short: as §1
[5] = target: T2, Cytochrome P450 3A5; assay: Activity of human CYP3A5 expressed in microsomes isolated from baculovirus infected insect cell assessed as enzyme-mediated (2S,3S,4S,5R,6R)-3,4,5-trihydroxy-6-(5-(4-((6-methoxy-1-methyl-1H-benzo[d]imidazol-2-yl)methoxy)benzyl)-2,4-dioxothiazolidin-3-yl)tetrahydro-2H-pyran-2-carboxylic acid formation at 20 uM after 2 hrs by radio-HPLC/LC-MS/MS analysis in presence of UDPGA and UDPGA/SAM
[6] = tested on: Liver microsome; assay: Drug metabolism in Sprague-Dawley rat liver microsomes assessed as formation of 3-(4-((6-methoxy-1-methyl-1H-benzo[d]imidazol-2-yl)methoxy)phenyl)-2-(methylsulfinyl)propanamide at 20 uM after 2 hrs by radio-HPLC/LC-MS/MS analysis in presence of NADPH-generating system/SAM
[7] = target: Cytochrome P450 3A4 (Homo sapiens, UniProt P08684); assay: Activity of human CYP3A4 expressed in microsomes isolated from baculovirus infected insect cell assessed as enzyme-mediated 3-(4-((6-methoxy-1-methyl-1H-benzo[d]imidazol-2-yl)methoxy)phenyl)-2-(methylthio)propanoic acid formation at 20 uM after 2 hrs by radio-HPLC/LC-MS/MS analysis in presence of NADPH-generating system/SAM and UDPGA/SAM
[8] = target: T4, Cytochrome P450 2C8 (Homo sapiens, UniProt P10632); assay: Activity of human CYP2C8 expressed in microsomes isolated from baculovirus infected insect cell assessed as enzyme-mediated (2S,3S,4S,5R,6R)-6-((1-carboxy-2-(4-((6-methoxy-1-methyl-1H-benzo[d]imidazol-2-yl)methoxy)phenyl)ethylthio)carbonylamino)-3,4,5-trihydroxytetrahydro-2H-pyran-2-carboxylic acid formation at 20 uM after 2 hrs by radio-HPLC/LC-MS/MS analysis in presence of NADPH-generating system/SAM
T4 sequence (P10632 whole entry): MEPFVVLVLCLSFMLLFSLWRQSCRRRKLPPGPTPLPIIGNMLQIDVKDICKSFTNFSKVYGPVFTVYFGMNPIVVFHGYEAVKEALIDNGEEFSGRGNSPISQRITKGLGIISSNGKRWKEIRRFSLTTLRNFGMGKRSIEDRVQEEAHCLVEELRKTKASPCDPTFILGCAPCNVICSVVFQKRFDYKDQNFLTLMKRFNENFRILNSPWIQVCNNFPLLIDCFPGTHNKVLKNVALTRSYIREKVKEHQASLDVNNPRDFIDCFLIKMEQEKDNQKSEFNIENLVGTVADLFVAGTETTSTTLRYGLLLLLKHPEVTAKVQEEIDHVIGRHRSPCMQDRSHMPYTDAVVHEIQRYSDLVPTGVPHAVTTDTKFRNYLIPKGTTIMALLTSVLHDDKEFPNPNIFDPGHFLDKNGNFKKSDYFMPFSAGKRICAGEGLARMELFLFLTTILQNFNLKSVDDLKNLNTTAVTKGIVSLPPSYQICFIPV

[9] = target: T5, UDP-glucuronosyltransferase 2B7 (Homo sapiens, UniProt P16662); assay: Activity of human UGT2B7 expressed in microsomes isolated from baculovirus infected insect cell assessed as enzyme-mediated 2-amino-3-((1-carboxy-2-(4-((6-methoxy-1-methyl-1H-benzo[d]imidazol-2-yl)methoxy)phenyl)ethyl)disulfanyl)propanoic acid formation at 20 uM after 4 hrs by radio-HPLC/LC-MS/MS analysis in presence of UDPGA and UDPGA/SAM
T5 sequence (P16662 whole entry): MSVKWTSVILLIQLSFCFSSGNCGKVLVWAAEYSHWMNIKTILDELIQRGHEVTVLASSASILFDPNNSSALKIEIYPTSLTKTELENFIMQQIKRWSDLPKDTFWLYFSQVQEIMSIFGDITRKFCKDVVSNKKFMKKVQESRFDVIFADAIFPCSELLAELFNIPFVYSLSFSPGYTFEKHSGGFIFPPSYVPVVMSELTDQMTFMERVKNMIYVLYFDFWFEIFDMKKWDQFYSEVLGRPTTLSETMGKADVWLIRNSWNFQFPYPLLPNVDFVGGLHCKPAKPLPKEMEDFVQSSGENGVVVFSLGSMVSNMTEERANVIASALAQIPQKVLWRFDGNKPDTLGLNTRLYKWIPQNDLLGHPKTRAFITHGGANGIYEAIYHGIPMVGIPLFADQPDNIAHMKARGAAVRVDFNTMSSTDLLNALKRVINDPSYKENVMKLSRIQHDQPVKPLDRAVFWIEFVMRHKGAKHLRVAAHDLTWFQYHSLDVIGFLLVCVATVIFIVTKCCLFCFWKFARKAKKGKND

T2 sequence (P20815 whole entry): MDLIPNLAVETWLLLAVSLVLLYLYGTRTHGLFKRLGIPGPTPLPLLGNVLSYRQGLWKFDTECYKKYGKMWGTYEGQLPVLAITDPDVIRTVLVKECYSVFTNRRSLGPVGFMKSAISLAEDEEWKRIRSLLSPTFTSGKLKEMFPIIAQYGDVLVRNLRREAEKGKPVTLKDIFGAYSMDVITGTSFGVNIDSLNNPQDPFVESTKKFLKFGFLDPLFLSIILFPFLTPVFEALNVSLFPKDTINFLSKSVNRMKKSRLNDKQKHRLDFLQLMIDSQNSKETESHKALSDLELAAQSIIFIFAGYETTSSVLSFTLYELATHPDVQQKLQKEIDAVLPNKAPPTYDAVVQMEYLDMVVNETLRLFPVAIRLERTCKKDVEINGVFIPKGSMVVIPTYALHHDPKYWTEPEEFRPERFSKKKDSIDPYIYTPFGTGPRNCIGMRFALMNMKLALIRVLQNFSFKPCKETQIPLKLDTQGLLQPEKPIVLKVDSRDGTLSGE
T3 sequence (P33261 whole entry): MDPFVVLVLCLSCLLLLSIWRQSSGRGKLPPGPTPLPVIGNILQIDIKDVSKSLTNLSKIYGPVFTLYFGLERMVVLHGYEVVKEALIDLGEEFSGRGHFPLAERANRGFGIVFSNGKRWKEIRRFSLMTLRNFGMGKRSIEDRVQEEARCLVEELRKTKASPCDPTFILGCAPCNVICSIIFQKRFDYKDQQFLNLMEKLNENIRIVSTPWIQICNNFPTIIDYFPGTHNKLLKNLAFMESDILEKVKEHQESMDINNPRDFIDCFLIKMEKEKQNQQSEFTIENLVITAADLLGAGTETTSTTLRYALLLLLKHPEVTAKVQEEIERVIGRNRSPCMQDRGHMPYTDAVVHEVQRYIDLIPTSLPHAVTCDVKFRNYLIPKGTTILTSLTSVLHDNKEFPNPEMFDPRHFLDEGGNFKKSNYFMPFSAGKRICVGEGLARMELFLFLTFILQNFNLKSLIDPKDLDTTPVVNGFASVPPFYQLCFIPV
Cytochrome P450 3A4, sequence (P08684 whole entry): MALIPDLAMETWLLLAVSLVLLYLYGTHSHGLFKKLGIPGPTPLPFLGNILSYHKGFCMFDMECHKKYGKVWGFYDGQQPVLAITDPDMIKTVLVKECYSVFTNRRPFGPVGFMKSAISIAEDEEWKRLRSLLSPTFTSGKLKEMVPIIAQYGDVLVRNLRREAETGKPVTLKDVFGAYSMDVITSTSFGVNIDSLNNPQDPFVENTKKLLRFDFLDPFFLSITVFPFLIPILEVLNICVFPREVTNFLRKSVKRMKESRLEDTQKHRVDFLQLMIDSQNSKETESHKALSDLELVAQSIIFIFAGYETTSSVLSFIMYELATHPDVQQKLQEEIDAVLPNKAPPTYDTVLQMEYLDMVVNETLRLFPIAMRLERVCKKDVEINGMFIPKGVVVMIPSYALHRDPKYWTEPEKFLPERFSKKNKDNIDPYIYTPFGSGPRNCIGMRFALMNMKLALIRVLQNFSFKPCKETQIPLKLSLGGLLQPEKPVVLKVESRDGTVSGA

SMILES: COc1ccc2nc(COc3ccc(C[14CH]4SC(=O)NC4=O)cc3)n(C)c2c1.Cl (racemic)
- Drug metabolism [1]: metabolite_not_detected
- Drug metabolism [2]: metabolite_detected
- Drug metabolism [3]: metabolite_detected
- Drug metabolism [4]: metabolite_detected
- Drug metabolism [5]: metabolite_not_detected
- Drug metabolism [6]: metabolite_detected
- Drug metabolism [7]: metabolite_not_detected
- Drug metabolism [8]: metabolite_not_detected
- Drug metabolism [9]: metabolite_not_detected
